This note sets out measurements from ChEMBL document CHEMBL4038284, “Synthesis of novel quinoline-based 4,5-dihydro-1H-pyrazoles as potential anticancer, antifungal, antibacterial and antiprotozoal agents” (Eur J Med Chem, 2017).

The structures appear in SMILES notation. ≈ marks a conversion by molar mass, not a printed value.

In general, GI50 refers to the concentration that inhibits growth by half. The low end stands for more potent growth inhibition, the high end for less potent growth inhibition. The term MBC denotes the lowest tested concentration that kills the bacteria rather than only halting them. Low readings indicate greater bactericidal potency, high ones weaker bactericidal potency.

Common to all, as to assay type: functional
Test [1] deals with HL-60(TB). In words: Growth inhibition of human HL-60(TB) cells incubated for 48 hrs by sulforhodamine B assay. The conditions noted are these: HL-60, 48 h; for CC50: read-out: LC50 (the source's name). Summed up: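 NCI 60-line screen. Cells in RPMI-1640 with 5% FBS and 2 mM L-glutamine, preincubated 24 h, then time-zero plates TCA-fixed. Compounds from DMSO stocks given at five final concentrations (100, 10, 1.0, 0.1, 0.01 µM) for 48 h at 37 °C, 5% CO2. Cells fixed with 10% TCA, SRB-stained, read at 515 nm. GI50 is the concentration giving 50% lower net protein increase versus control.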
In general terms: The SRB assay estimates cell density from bound dye.

Test [2] deals with Hs-578T. In words: Growth inhibition of human Hs578T cells incubated for 48 hrs by sulforhodamine B assay. The conditions noted are these: for CC50: read-out: LC50 (the source's name). The method in brief: (§1)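 Five-dose NCI SRB assay at 100, 10, 1.0, 0.1 and 0.01 μM for 48 h at 37 °C, 5% CO2. Medium was RPMI-1640 with 5% FBS and 2 mM glutamine. Time-zero plates were TCA-fixed at compound addition, A515 read after SRB staining. GI50 was solved from [(Ti−Tz)/(C−Tz)]×100 = 50. Values beyond the tested range are given as > or <.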

Test [3] has as its system NCI-H322M. In words: Growth inhibition of human NCI-H322M cells incubated for 48 hrs by sulforhodamine B assay. The conditions noted are these: for CC50: read-out: LC50 (the source's name). Summed up: as §1
Test [4] relates to OVCAR-3. In words: Growth inhibition of human OVCAR3 cells incubated for 48 hrs by sulforhodamine B assay. The settings on record: OVCAR-3, 48 h; for CC50: read-out: LC50 (the source's name). Summed up: as §1
For test [5], the system named is SF-268. In words: Growth inhibition of human SF268 cells incubated for 48 hrs by sulforhodamine B assay. The conditions noted are these: SF-268, 48 h; for CC50: read-out: LC50 (the source's name). Summed up: as §1
For test [6], the system named is Staphylococcus aureus. In words: Bactericidal activity against methicillin-resistant Staphylococcus aureus ATCC 43300 after 24 hrs by resazurin dye based microdilution assay. The conditions noted are these: ATCC 43300, 24 h. Summed up: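 3 µL of each dilution with no visible growth was plated onto trypticase agar. Gentamicin as control. Duplicate, replicated at least three times.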
For orientation: Resazurin is reduced to fluorescent resorufin, in cell work by metabolically active cells.

For test [7], the system named is Staphylococcus aureus. In words: Bactericidal activity against methicillin-sensitive Staphylococcus aureus ATCC 25923 after 24 hrs by resazurin dye based microdilution assay. The conditions noted are these: ATCC 25923, 24 h.
The subject of test [8] is Klebsiella pneumoniae. In words: Bactericidal activity against carbapenemase positive Klebsiella pneumoniae BAA 1705 after 24 hrs by resazurin dye based microdilution assay. The conditions noted are these: BAA 1705, 24 h.
The test system of test [9] is Staphylococcus aureus. In words: Bactericidal activity against vancomycin-intermediate Staphylococcus aureus after 24 hrs by resazurin dye based microdilution assay.
In test [10] the test system is Escherichia coli. In words: Bactericidal activity against Escherichia coli ATCC 25922 after 24 hrs by resazurin dye based microdilution assay. The conditions noted are these: ATCC 25922, 24 h.

For the compound `COc1ccc(C2=NN(C=O)C(c3cccc(Nc4ccnc5cc(Cl)ccc45)c3)C2)cc1` (centres undefined), the concentration for 50% growth inhibition (GI50) in test [1] worked out at 2.03 µM; in test [2], 3.92 µM; in [3] it was 6.51 µM; in [4], 1.97 µM; in [5], 4.79 µM. The CC50 in [1] was 33.6 µM; in test [2], more than 100 µM; in test [3], more than 100 µM; in test [4], 63.7 µM; in test [5] it was more than 100 µM.
In the case of `COc1cccc2c1C(=O)c1c(O)c3c(c(O)c1C2=O)C[C@@](O)(C(=O)CO)C[C@@H]3O[C@H]1C[C@H](N)[C@H](O)[C@H](C)O1` [DOXORUBICIN], the GI50 is 0.12 µM in [1]; 0.33 µM in [2]; 0.54 µM in test [3]; 0.39 µM in test [4]; 0.1 µM in test [5].
As for `O=CN1N=C(c2ccc(Cl)cc2)CC1c1cccc(Nc2ccnc3cc(Cl)ccc23)c1` (centres undefined), the 50% growth inhibitory concentration (GI50) was 1.27 µM in test [1]; 3.23 µM in test [2]; 5.52 µM in test [3]; 1.1 µM in [4]; 2.73 µM in [5]. Further, the CC50 is more than 100 µM in [1]; more than 100 µM in test [2]; more than 100 µM in test [3]; 83.3 µM in test [4]; more than 100 µM in test [5].
In the case of `COc1cc(C(=O)/C=C/c2cccc(Nc3ccnc4cc(Cl)ccc34)c2)cc(OC)c1OC`, the concentration for 50% growth inhibition (GI50) in test [1] worked out at 1.82 µM; in [2], 2.49 µM; in test [3], 1.52 µM; in test [4], 0.39 µM; in test [5], 1.24 µM. The CC50 in test [1] was more than 100 µM; in [2], more than 100 µM; in [3], 7.08 µM; in test [4], 3.85 µM.
As for `O=Cc1cccc(Nc2ccnc3cc(Cl)ccc23)c1`, the MBC was more than 1000 µg/mL in test [6]; 500 µg/mL (≈ 1770 µM) in [7]; more than 1000 µg/mL in test [8]; 500 µg/mL (≈ 1770 µM) in test [9]; 500 µg/mL (≈ 1770 µM) in test [10].
Regarding `COc1ccc(C(=O)/C=C/c2cccc(Nc3ccnc4cc(Cl)ccc34)c2)cc1`, the GI50 in [1] turned out to be 2.98 µM; in test [2], 3.18 µM; in test [3], 2.69 µM; in test [4], 1.69 µM; in test [5], 2.47 µM. For the same compound, the CC50 in test [1], in [2], in [3], in [4] and in [5] was more than 100 µM each time.
